Activity calls are given as the source filed them.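 How the source made its calls, unless noted: active means viability at or below 10% of carrier control in both of two separate runs; inconclusive means viability at or below 10% in only one of the two runs; inactive means the rest.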
Assays:
[1] = Her2 expression decrease, cell viability multiplex – SKBR3 breast tumor cells, AlphaScreen, ATP viability, primary screen (AID 461;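 active means Her2 level under about 52% in both replicate screens, with viability over 70% of control, limit read from the data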;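 on Her2 level: lower value means less Her2 protein in the cells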;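 on viability: percent of carrier control wells set as 100% viability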); settings: SKBR3 Her2 protein level, 18-24 h, measured here: SKBR3 viability, ATP luminescence, at 10 µM
[2] = target: Receptor tyrosine-protein kinase erbB-2 (Homo sapiens) (UniProt P04626); assay: as above; settings: 18-24 h, at 10 µM, stronger effect = lower value
Receptor tyrosine-protein kinase erbB-2 (Homo sapiens), sequence (P04626 whole entry, looked up): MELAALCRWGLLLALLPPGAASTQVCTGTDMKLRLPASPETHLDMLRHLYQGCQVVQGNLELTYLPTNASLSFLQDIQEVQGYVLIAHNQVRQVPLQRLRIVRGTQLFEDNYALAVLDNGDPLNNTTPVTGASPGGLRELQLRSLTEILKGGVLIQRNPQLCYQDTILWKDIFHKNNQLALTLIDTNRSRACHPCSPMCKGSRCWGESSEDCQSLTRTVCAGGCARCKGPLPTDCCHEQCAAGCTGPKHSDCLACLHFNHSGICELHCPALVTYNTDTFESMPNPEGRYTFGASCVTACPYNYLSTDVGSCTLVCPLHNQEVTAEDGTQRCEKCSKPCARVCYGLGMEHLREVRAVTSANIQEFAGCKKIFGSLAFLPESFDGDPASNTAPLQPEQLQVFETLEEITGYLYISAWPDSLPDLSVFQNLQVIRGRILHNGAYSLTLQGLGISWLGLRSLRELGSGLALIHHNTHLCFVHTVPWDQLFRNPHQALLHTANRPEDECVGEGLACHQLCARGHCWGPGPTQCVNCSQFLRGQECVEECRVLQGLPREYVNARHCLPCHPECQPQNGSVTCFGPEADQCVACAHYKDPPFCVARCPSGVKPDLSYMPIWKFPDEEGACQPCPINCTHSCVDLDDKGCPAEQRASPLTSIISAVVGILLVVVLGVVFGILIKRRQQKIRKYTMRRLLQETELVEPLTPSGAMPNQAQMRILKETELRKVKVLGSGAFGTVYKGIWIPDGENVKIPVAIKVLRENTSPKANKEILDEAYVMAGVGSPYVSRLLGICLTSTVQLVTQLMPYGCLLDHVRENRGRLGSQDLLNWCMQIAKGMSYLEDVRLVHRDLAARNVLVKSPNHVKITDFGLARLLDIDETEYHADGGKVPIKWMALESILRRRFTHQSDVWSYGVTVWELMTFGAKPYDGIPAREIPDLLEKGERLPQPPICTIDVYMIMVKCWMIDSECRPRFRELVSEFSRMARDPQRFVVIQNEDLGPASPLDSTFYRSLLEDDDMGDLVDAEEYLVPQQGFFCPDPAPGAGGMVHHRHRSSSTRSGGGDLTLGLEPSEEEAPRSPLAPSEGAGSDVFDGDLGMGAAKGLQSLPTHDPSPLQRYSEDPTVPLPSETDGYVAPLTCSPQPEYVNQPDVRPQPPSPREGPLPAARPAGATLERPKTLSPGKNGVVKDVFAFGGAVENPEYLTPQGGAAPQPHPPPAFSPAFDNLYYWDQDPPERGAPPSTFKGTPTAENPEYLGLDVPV

[3] = reduced viability of SK-BR-3 breast cancer cells – cell-based, 24 h, human, pilot screen (AID 572); settings: SK-BR-3 viability, CellTiter-Glo luminescence, at 10 µM, stronger effect = lower value;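 further: compound exposure lasted between 18 and 24 h rather than exactly 24 h; 100% = carrier-treated control wells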
[4] = HUVEC growth inhibition – cell-based, human, primary screen (AID 575;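 active means viability at or below 30% in both replicate assays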;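 further: 100% = median of untreated cell wells with 0.1% DMSO on each plate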); settings: HUVEC proliferation, CellTiter-Glo luminescence, 72 h; at 10 µM; stronger effect = lower value
Procedure, shortened: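 Assay system: Primary human umbilical vein endothelial cells | Quantity: 1250 cells per well | Medium: Supplemented EBM, 2% fetal bovine serum | Detection: CellTiter-Glo luminescence measuring cellular ATP | Read-out: % viability vs DMSO wells | Plate: Collagen-coated 384-well format | Times: 72 h exposure, 37 °C, 5% CO2, 30 min RT equilibration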

[5] = H69AR cell proliferation blockers – human, duplicate replicates, primary screen (AID 580;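 active means viability at or under a set limit in both replicates, limit being median viability minus 3 SD, cut at about 48% in these data, passing the limit was not always enough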;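 further: 100% = mean luminescence of untreated wells and 0% = no signal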); settings: H69AR lung tumor cells viability, ATP luminescence, 72 h; at 10 µM; stronger effect = lower value
[6] = MRP1 drug-resistance reversers in H69AR cells – cell-based, doxorubicin co-treatment, pilot screen (AID 601;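 active means viability loss from added drug above about 55%, and viability with drug at most 40%, in both replicates, limit read from the data, passing the limit was not always enough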); settings: CellTiter-Glo, 72 h, at 10 µM; for differential viability (reversal): stronger effect = higher value
[7] = yeast transport mutant growth inhibition pilot in 384-well plates, post-Golgi transport modulator project (AID 636; in the data active means inhibition above about 31%); settings: absorbance 615 nm, about 18 h, stronger effect = higher value
[8] = growth suppression of yeast trafficking mutant, preliminary HTS, modulators of trafficking downstream of Golgi apparatus project, 1536-format plate, OD 615 nm (AID 637; in the data active means inhibition above about 30%); settings: yeast transport mutant growth, absorbance 615 nm, 18 h; stronger effect = higher value
[9] = H69AR cells + 2 uM doxorubicin, measured here: viability with 2 uM doxorubicin, stronger effect = lower value
[10] = H69AR cells, compound alone cytotoxicity

In the case of `O=S(=O)(c1ccc(-c2csc(-c3cccnc3)n2)cc1)N1CCCCC1`, the viability [1] is reported as 106%, the Her2 level [2] is reported as 102% (inactive) and the viability [3] is reported as 106% (inactive). The viability [4] was 81.1% (inactive), the viability [5] was 84.2% (inactive) and the differential viability (reversal) ([6]; H69AR cells + 2 uM doxorubicin) was 1.22% (inactive). The viability [6, 9] was 83%, the viability [6, 10] was 84.2% and the inhibition [7] was 0% (inactive). For the same molecule, the inhibition [8] was -1.75% (inactive).
With `COC(=O)c1c(C#N)c(N)nc2c1CCC2` the viability [1] was 117%, the Her2 level [2] was 97% (inactive) and the viability [3] was 117% (inactive). The viability [4] was 90.6% (inactive), the viability [5] was 93.7% (inactive) and the differential viability (reversal) ([6]; H69AR cells + 2 uM doxorubicin) was 0.57% (inactive). For the same molecule, the viability [6, 9] was 93.1%, the viability [6, 10] was 93.7% and the inhibition [7] was -5.2% (inactive). The inhibition [8] was -4.13% (inactive).
For `c1ccc(Oc2ccc(-n3cnnn3)cc2)cc1`, the viability [1] was 102%, the Her2 level [2] was 122% (inactive) and the viability [3] was 102% (inactive). For the same molecule, the viability [4] was 95.7% (inactive), the viability [5] was 94.2% (inactive) and the differential viability (reversal) ([6]; H69AR cells + 2 uM doxorubicin) was 15.4% (inactive). The viability [6, 9] was 78.8%, the viability [6, 10] was 94.2% and the inhibition [7] was -0.52% (inactive). The inhibition [8] was -12.2% (inactive).
For `COc1ccc(-c2nn3c(-c4ccncc4)nnc3s2)cc1OC`, the viability [1] was 105%, the Her2 level [2] was 116% (inactive) and the viability [3] was 105% (inactive). For the same molecule, the viability [4] was 104% (inactive), the viability [5] was 99.2% (inactive) and the differential viability (reversal) ([6]; H69AR cells + 2 uM doxorubicin) was -8.5% (inactive). For the same molecule, the viability [6, 9] was 108%, the viability [6, 10] was 99.2% and the inhibition [7] was -0.39% (inactive). For the same molecule, the inhibition [8] was 0.16% (inactive).
In the case of `Cc1nnc2n(Cc3ccccc3)c(=O)c3c4c(sc3n12)COC(C(C)C)C4` (stereo not given), the viability [1] is reported as 124%, the Her2 level [2] is reported as 69% (inactive) and the viability [3] is reported as 124% (inactive). The viability [4] was 82.5% (inactive), the viability [5] was 76.2% (inactive) and the differential viability (reversal) ([6]; H69AR cells + 2 uM doxorubicin) was 17% (inactive). The viability [6, 9] was 59.2%, the viability [6, 10] was 76.2% and the inhibition [7] was -7.6% (inactive). For the same molecule, the inhibition [8] was 11.9% (inactive).
With `Cc1c(NS(=O)(=O)c2ccc3c(c2)c(=O)n(C)c(=O)n3C)c(=O)n(-c2ccccc2)n1C` the viability [1] was 99.5%, the Her2 level [2] was 85.5% (inactive) and the viability [3] was 99.5% (inactive). For the same molecule, the viability [4] was 77.8% (inactive), the viability [5] was 95.7% (inactive) and the differential viability (reversal) ([6]; H69AR cells + 2 uM doxorubicin) was 6.11% (inactive). The viability [6, 9] was 89.6%, the viability [6, 10] was 95.7% and the inhibition [7] was -4.4% (inactive). For the same molecule, the inhibition [8] was 7.7% (inactive).
For `COc1cccc(N2CCN(Cc3nc(N)nc(Nc4ccccc4OC)n3)CC2)c1`, the viability [1] was 124%, the Her2 level [2] was 92% (inactive) and the viability [3] was 124% (inactive). The viability [4] was 107% (inactive), the viability [5] was 77.4% (inactive) and the differential viability (reversal) ([6]; H69AR cells + 2 uM doxorubicin) was -7.01% (inactive). The viability [6, 9] was 84.4%, the viability [6, 10] was 77.4% and the inhibition [7] was -3.95% (inactive). The inhibition [8] was 1.13% (inactive).
With `COc1cc(C2C(C#N)=C(N)OC3=C2C(=O)CCC3)ccc1OC(=O)N1CCOCC1` (stereo not given) the viability [1] was 132%, the Her2 level [2] was 91.5% (inactive) and the viability [3] was 132% (inactive). The viability [4] was 93% (inactive), the viability [5] was 87.3% (inactive) and the differential viability (reversal) ([6]; H69AR cells + 2 uM doxorubicin) was 3.67% (inactive). For the same molecule, the viability [6, 9] was 83.6%, the viability [6, 10] was 87.3% and the inhibition [7] was -5.87% (inactive). The inhibition [8] was -0.66% (inactive).
In the case of `Cc1cc(C(=O)OCCO)c(C#N)c(N)n1`, the viability [1] is reported as 92%, the Her2 level [2] is reported as 90.5% (inactive) and the viability [3] is reported as 92% (inactive). For the same molecule, the viability [4] was 95.9% (inactive), the viability [5] was 92.1% (inactive) and the differential viability (reversal) ([6]; H69AR cells + 2 uM doxorubicin) was -5.51% (inactive). For the same molecule, the viability [6, 9] was 97.6%, the viability [6, 10] was 92.1% and the inhibition [7] was -3.87% (inactive). For the same molecule, the inhibition [8] was 1.94% (inactive).
For `Cc1ccc(-n2nnnc2SCC(=O)c2cc(C)n(CC3CCCO3)c2C)cc1` (stereo not given), the viability [1] was 83.5%, the Her2 level [2] was 106% (inactive) and the viability [3] was 83.5% (inactive). For the same molecule, the viability [4] was 70.8% (inactive), the viability [5] was 86% (inactive) and the differential viability (reversal) ([6]; H69AR cells + 2 uM doxorubicin) was -9.62% (inactive). For the same molecule, the viability [6, 9] was 95.7%, the viability [6, 10] was 86% and the inhibition [7] was -5.07% (inactive). For the same molecule, the inhibition [8] was 0.48% (inactive).
In the case of `CC1(c2ccc(Cl)cc2)NC(=O)N(CC(=O)NC(=O)NCc2ccco2)C1=O` (stereo not given), the viability [1] is reported as 96%, the Her2 level [2] is reported as 80.5% (inactive) and the viability [3] is reported as 96% (inactive). For the same molecule, the viability [4] was 61.5% (inactive), the viability [5] was 107% (inactive) and the differential viability (reversal) ([6]; H69AR cells + 2 uM doxorubicin) was 26.4% (inactive). The viability [6, 9] was 81%, the viability [6, 10] was 107% and the inhibition [7] was -3.82% (inactive). The inhibition [8] was -0.33% (inactive).
With `COc1ccccc1N1CCN(C(=O)c2ccc(S(=O)(=O)N3CCCCCC3)cc2)CC1` the viability [1] was 89.5%, the Her2 level [2] was 98.5% (inactive) and the viability [3] was 89.5% (inactive). The viability [4] was 89.4% (inactive), the viability [5] was 85.5% (inactive) and the differential viability (reversal) ([6]; H69AR cells + 2 uM doxorubicin) was -2.48% (inactive). For the same molecule, the viability [6, 9] was 88%, the viability [6, 10] was 85.5% and the inhibition [7] was -5.73% (inactive). For the same molecule, the inhibition [8] was -3.44% (inactive).
For `COc1ccc(Cc2nn3c(-c4cc(OC)c(OC)c(OC)c4)nnc3s2)cc1`, the viability [1] was 95%, the Her2 level [2] was 76.5% (inactive) and the viability [3] was 95% (inactive). The viability [4] was 102% (inactive), the viability [5] was 81.6% (inactive) and the differential viability (reversal) ([6]; H69AR cells + 2 uM doxorubicin) was 11.7% (inactive). For the same molecule, the viability [6, 9] was 69.9%, the viability [6, 10] was 81.6% and the inhibition [7] was -6.08% (inactive). The inhibition [8] was 5.17% (inactive).
For `CC1(C)Cc2c(sc3ncnc(N)c23)CO1`, the viability [1] was 116%, the Her2 level [2] was 92.5% (inactive) and the viability [3] was 116% (inactive). The viability [4] was 96.6% (inactive), the viability [5] was 95.6% (inactive) and the differential viability (reversal) ([6]; H69AR cells + 2 uM doxorubicin) was 8.37% (inactive). The viability [6, 9] was 87.3%, the viability [6, 10] was 95.6% and the inhibition [7] was -7.47% (inactive). The inhibition [8] was 1.48% (inactive).
In the case of `Cc1ccc(S(=O)(=O)NC(=O)c2cc(C)n(CCCn3ccnc3)c2C)cc1`, the viability [1] is reported as 101%, the Her2 level [2] is reported as 84% (inactive) and the viability [3] is reported as 101% (inactive). For the same molecule, the viability [4] was 94.2% (inactive), the viability [5] was 90.7% (inactive) and the differential viability (reversal) ([6]; H69AR cells + 2 uM doxorubicin) was 2.88% (inactive). For the same molecule, the viability [6, 9] was 87.8%, the viability [6, 10] was 90.7% and the inhibition [7] was -7.2% (inactive). The inhibition [8] was 0.82% (inactive).
With `COc1ccccc1OCC(=O)Nc1ccc(S(=O)(=O)Nc2nc(C)cc(C)n2)cc1` the viability [1] was 90.5%, the Her2 level [2] was 184% (inactive) and the viability [3] was 90.5% (inactive). The viability [4] was 98.7% (inactive), the viability [5] was 96.3% (inactive) and the differential viability (reversal) ([6]; H69AR cells + 2 uM doxorubicin) was 7.8% (inactive). For the same molecule, the viability [6, 9] was 88.5%, the viability [6, 10] was 96.3% and the inhibition [7] was -3.59% (inactive). For the same molecule, the inhibition [8] was -5.5% (inactive).
